Assay outcomes from PubChem.
TNF necrop inh = blocks TNF-alpha induced death of Jurkat FADD-/- cells; AID 463075; hit rate 0.068% among 220,000; activation (protection from cell death), % at 10 µM; Jurkat FADD-/- TNF necroptosis rescue, ATP luminescence, 24 h; 0 = TNF only, 100 = no-TNF cells;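 active = activation, meaning protection from cell death, of at least 50% relative to plate controls; inactive = activation below 50%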;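 note: necroptosis triggered by 40 ng/mL TNF-alpha added together with compound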
zVAD death inh = L929 zVAD cell death inhibition; L929 zVAD necroptosis rescue, ATP luminescence, 24 h; with zVAD 60 µM; hit rate 0.38% among 220,000; viability rescue, % at 10 µM; AID 1377;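 active = activation, scaled between plate controls, above about 75%, limit read from the data; inactive = activation under that limit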;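 note: 0% = zVAD with DMSO and 100% = DMSO alone without zVAD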
Wee1 degr inh = human Wee1 degradation inhibition, primary screen; P30291; HeLa Luc-Wee1K328M stability, luciferase luminescence; 100% = proteasome inhibitor MG132 effect; reporter increase, % at 5 µM; hit rate 1.2% among 220,000; AID 1321;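 active = activation above the mean of all tested compounds plus 3 SD, set per screening run, cut at about 8.8% in these data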;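 note: cells exposed to compound for 20 h before luminescence read; 0% = DMSO alone and 100% = MG132 at 30 µM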
Target sequence (P30291 whole entry K328M): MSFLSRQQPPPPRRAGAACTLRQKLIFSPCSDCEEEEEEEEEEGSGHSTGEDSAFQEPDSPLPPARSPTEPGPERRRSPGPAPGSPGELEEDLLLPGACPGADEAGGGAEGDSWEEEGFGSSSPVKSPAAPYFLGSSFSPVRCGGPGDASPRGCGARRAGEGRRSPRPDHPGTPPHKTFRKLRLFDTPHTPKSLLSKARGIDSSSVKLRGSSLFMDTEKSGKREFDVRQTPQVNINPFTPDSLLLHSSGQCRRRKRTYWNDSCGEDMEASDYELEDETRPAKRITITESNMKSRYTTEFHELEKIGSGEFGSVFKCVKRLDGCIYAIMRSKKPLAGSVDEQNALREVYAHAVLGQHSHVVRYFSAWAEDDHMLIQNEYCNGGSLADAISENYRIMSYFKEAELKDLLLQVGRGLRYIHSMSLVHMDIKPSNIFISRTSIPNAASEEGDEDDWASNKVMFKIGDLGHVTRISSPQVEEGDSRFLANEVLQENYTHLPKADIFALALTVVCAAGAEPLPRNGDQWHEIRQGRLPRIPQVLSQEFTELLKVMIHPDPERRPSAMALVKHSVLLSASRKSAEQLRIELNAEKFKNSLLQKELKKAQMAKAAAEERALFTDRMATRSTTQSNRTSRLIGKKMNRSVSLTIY
M18AAP inhibitor = blocks P. falciparum M18 aspartyl aminopeptidase; recombinant PfM18AAP, H-Glu-NHMec fluorogenic cleavage; hit rate 1.2% among 290,000; inhibition, % at 7.35 µM; AID 1822;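 active = inhibition above the campaign mean inhibition over all tested compounds plus 3 SD, cut at about 28% in these data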;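 note: 0% = plate median of test compound wells and 100% = 2 mM ZnCl2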
p97 ATPase inh = inhibitors of human p97 ATPase | inhibition, % at 8 µM | P55072 | recombinant p97 ATPase, Kinase-Glo ATP luminescence, 3 h | AID 1481 | hit rate 0.42% among 220,000; in the data active = inhibition above about 15%;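 note: 0% = DMSO vehicle and 100% = wells lacking enzyme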
RBBP9 inh = human RBBP9 hydrolase inhibition. hit rate 0.2% among 220,000. inhibition, % at 7.94 µM. recombinant RBBP9, FP-Rh probe fluorescence polarization. O75884;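 active = inhibition above the campaign mean of all tested compounds plus 3 SD, cut at about 14% in these data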;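 note: plate controls were DMSO wells with RBBP9 for no effect and wells lacking RBBP9 protein for full effect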
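Measured by – fluorescence polarization · Test system – RBBP9 protein · Input – 2.5 µM RBBP9 dispensing solution, before mixing · Measure – percent inhibition from mP, scaled between DMSO and no-protein wells · Benchmarks – DMSO-treated enzyme wells and wells lacking RBBP9 · Times – preincubation 30 min plus labeling 45 min at 25 °C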
Numbers without * were called inactive; nt = not tested or not shown. An excerpt weighted towards active compounds, which were near 2.7% of everything screened.

SMILES	TNF necrop inh	zVAD death inh	Wee1 degr inh	M18AAP inhibitor	p97 ATPase inh	RBBP9 inh
O=C(NCCc1ccc(F)cc1)c1ccncc1	nt	nt	nt	-4	nt	nt
COc1cccc(-n2cnc3scc(-c4cccs4)c3c2=O)c1	-7	1	-1	6	3	-1
O=C(Nc1nc(-c2ccc3c(c2)OCO3)cs1)C1CC1	8	76*	2	-8	-1	-6
COc1ccc(N(CC(=O)N/N=C(\C)c2ccc(OC)c(OC)c2)S(=O)(=O)c2ccccc2)cc1	nt	nt	nt	6	nt	nt
Cc1ccc(Cl)cc1NC(=O)c1cc2ccccc2cc1O	-27	3	-3	-8	13	-4
Cc1ccc(C)n1-n1c(C)nc2scc(-c3cccs3)c2c1=O	4	14	8	2	15*	4
CN(C)/C=C/C(=O)c1cnc(-c2ccccc2)s1	1	12	10*	-1	3	-11
Cc1cc(=O)oc2cc(OCC(=O)Nc3cccc(S(=O)(=O)N(C)C)c3)ccc12	1	0	9.6*	-2	-3	-9
Cc1ccc(-c2nn(-c3ccccc3)cc2C=O)o1	-3	0	11*	15	4	3
O=C(Cc1ccccc1)NCC1CCCO1 (centres undefined)	0	-1	10*	-5	0	-2
CCOC(=O)Cc1c(C)nc2c(-c3cccc(Br)c3)cnn2c1C	2	1	10*	0	4	-6
CC1=C(C(=O)Nc2ccccc2C(F)(F)F)C(c2sccc2C)NC(=S)N1 (centres undefined)	0	-1	-3	1	-11	-9
CCN1CCN(c2nc(C)nc3c2sc(=S)n3C)CC1	4	1	0	34*	-8	-6
COc1ccc(-c2nc3ccccc3[nH]2)cc1	-15	-3	-1	-2	-43	-3
CCN=c1scc(-c2ccco2)n1/N=C/c1ccc(O)cc1	-4	-1	2	-4	0	-4
O=c1c2c(-c3cccs3)csc2ncn1-c1ccc(Br)cc1	-1	0	9.1*	-2	-1	-9
CCOc1ccccc1NC(=O)CSc1nnc(CNC(=O)c2cccs2)o1	nt	nt	nt	-6	nt	nt
O=C(NCCc1ccccc1)c1ccc(Cl)c([N+](=O)[O-])c1	2	0	9.4*	-1	-1	-8
CC(NC(=O)C(=O)NCCC1=CCCCC1)c1ccccc1 (centres undefined)	20	2	8.8*	3	3	-4
O=C(COc1ccccc1)N/N=C/c1ccc(O[C@@H]2O[C@H](CO)[C@@H](O)[C@H](O)[C@H]2O)cc1	1	1	10*	4	5	-7
COc1ccc(CNC(=O)c2csc(Cc3ccc(Cl)cc3)n2)cc1	-5	0	9.5*	0	-2	-4
O=C(CSc1nnc(-c2ccc(F)cc2)c2ccccc12)Nc1ccccc1	2	-1	10*	5	11	-9
CC(C)(C)c1ccc(C(=O)N/N=C/c2ccccn2)cc1	nt	nt	nt	4	nt	nt
CCOc1c(N2CCOCC2)c(=O)c1=O	3	1	0	-5	8	3
COc1ccc(N2C(=O)C(Cl)=C(Nc3ccccc3OC)C2=O)cc1	0	nt	2	14	4	-7
SMILES	TNF necrop inh	zVAD death inh	Wee1 degr inh	M18AAP inhibitor	p97 ATPase inh	RBBP9 inh
Cc1ccc(C(=O)NCCCN2CCOCC2)c(Cl)c1	nt	nt	nt	-2	nt	nt
COc1ccc(NS(=O)(=O)c2ccc(NC(=O)c3ccc(Br)cc3)cc2)nn1	0	0	-3	-5	6	-5
CC1CCCCN1C(=O)C1COc2ccccc2O1 (centres undefined)	nt	nt	nt	2	nt	nt
CC(C)COC(=O)Cn1cnc2ccc(Br)cc2c1=O	57*	1	3	-1	3	2
CNC(=S)NNc1nncc2ccccc12	-1	5	-1	30*	-1	-1
CN(C)/C=C/C(=O)c1cnc(-c2ccc(Cl)cc2)s1	0	2	2	-20	1	-11
O=C(CN1C(=O)CSc2ccc(S(=O)(=O)N3CCCCC3)cc21)NCc1ccccc1Cl	nt	nt	nt	0	nt	nt
O=C(c1ccccc1)c1cnc(-c2ccc(Cl)cc2)s1	-1	0	-1	-3	0	-10
COCCN1C(=O)c2oc3cc(C)c(C)cc3c(=O)c2C1c1ccc(O)cc1 (centres undefined)	0	0	9.1*	-10	4	-2
COc1cc(/C=C2/C(=O)N(c3ccc([N+](=O)[O-])cc3)N=C2N2CCOCC2)ccc1O	-2	-1	8.9*	14	0	-4
Cc1cccc(NC(=O)C(=O)NCC2CCCO2)c1 (centres undefined)	1	4	8.8*	1	10	-2
COc1ccc(Cl)cc1S(=O)(=O)N1CCCC1=O	0	1	10.0*	1	1	-1
O=C(c1ccccc1)c1cnc(-c2ccccc2)s1	2	3	10*	-12	-10	-4
O=C(Nc1nc2cc3c(cc2s1)OCO3)c1ccco1	-3	-1	-3	4	-12	0
O=C(N/N=C/c1ccncc1)c1cccc(N/N=C/c2ccncc2)c1	-4	3	-2	-6	-5	-7
CCc1ccc(NC(=O)CSC2=C(C#N)C(c3ccco3)C3=C(CCCC3=O)N2)cc1 (centres undefined)	0	2	0	25	5	-2
Cc1ccc(S(=O)(=O)N2CCN(C(=O)CCC(=O)NCc3ccc(F)cc3)CC2)cc1	2	0	9.4*	-4	-2	0
Cc1ccc(C(=O)N/N=C\c2ccccc2[N+](=O)[O-])cn1	0	0	11*	-1	2	-3
Cc1cc(=O)oc2cc(NC(=O)c3cccc(S(=O)(=O)N(C)C)c3)ccc12	nt	nt	nt	3	nt	nt
CCN(CC)c1ccc(N=Nc2ncn[nH]2)cc1	-6	39	0	30*	5	-7
Cc1ccc(C(=O)Nc2ccc(N3CCCC3)cc2)c(C)c1	0	0	2	3	-1	-6
O=C(O)/C=C/C(=O)Nc1ccc(OC(F)(F)F)cc1Br	1	0	2	-13	11	-4
Cc1ccc(C(=O)N/N=C\c2ccccn2)cn1	0	-1	11*	-6	0	0
O=C(NCCc1ccccc1)c1ccncc1	0	0	11*	-9	6	0
Cc1cc2c(C)nc(N/N=C/c3ccc([N+](=O)[O-])cc3)nc2o1	11	7	3	30*	0	-6
O=C(NCC1CCCO1)Nc1cccc(Cl)c1 (centres undefined)	0	0	0	0	0	-9
